From ChEMBL document CHEMBL3576830, “Exploiting the Polypharmacology of ß-Carbolines to Disrupt O. volvulus Molting” (ACS Med Chem Lett, 2015)
Active and inactive are the calls of the source. The calls are words filed in the database; no cut-off is given here.

Test system: Caenorhabditis elegans
Assay: Drug metabolism in late stage L4 Caenorhabditis elegans assessed as formation of 7-methoxy-1-methyl-9H-pyrido[3,4-b]indole at 10 uM after 6 hrs by LC-MS analysis
Type: ADME, organism-based
Conditions: in vivo
Outline: (§1)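 Late-stage L4 C. elegans incubated 6 h with 10 μM inhibitor (equivalent to 2 nmol/mg worm). Worm homogenates quantified by LC−MS and also searched for metabolites (7-O-dealkylation, aromatic ring and N²-oxidation products). Uptake expressed as nmol/mg worm, mean ± SD, n = 3.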

| Compound | Drug metabolism |
| --- | --- |
| COc1ccc2c(c1)[nH]c1c(C)[n+](CC3CC3)ccc12.[Br-] | metabolite_detected |

Test system: Onchocerca volvulus
Assay: Antionchocerciasis activity against L3 larval stage of Onchocerca volvulus assessed as inhibition of parasite molting at 10 uM treated for 24 hrs prior to complete medium and PBMC addition measured after 6 days by inverted microscopic analysis
Type: functional
Conditions: not given
Outline: (§2)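 O. volvulus L3 larvae in wells, 2−3 wells per condition with on average 5−10 larvae each, exposed to inhibitor. Molting counted and expressed as percent molting.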

| Compound | inhibition at 10 µM | inhibition |
| --- | --- | --- |
| Cc1[nH]ccc2c1[nH]c1cc(=O)ccc12 [HARMOL] | 61% |  |
| COc1ccc2c(c1)[nH]c1c(C)[n+](CC3CC3)ccc12.[Br-] |  | Active |
| Cc1nccc2c3ccc(OCc4ccc(Cl)cc4)cc3n(Cc3ccc(Cl)cc3)c12 |  | inactive |
| Cc1nccc2c1[nH]c1ccccc12 [HARMAN] |  | inactive |
| COc1ccc2c(c1)[nH]c1c(C)nccc12 [HARMINE] | 57% |  |
| c1ccc2c(c1)[nH]c1cnccc12 [NORHARMANE] |  | inactive |
| Cc1c2[nH]c3cc(OCc4ccc(Cl)cc4)ccc3c2cc[n+]1Cc1ccc(Cl)cc1.[Br-] |  | Active |
| COc1ccc2c(c1)[nH]c1c(C)[n+](Cc3ccc(Cl)cc3)ccc12.[Br-] |  | Active |

Biological target: T1, Chitinase (Onchocerca volvulus, UniProt Q25615)
T1 sequence (Q25615 whole entry): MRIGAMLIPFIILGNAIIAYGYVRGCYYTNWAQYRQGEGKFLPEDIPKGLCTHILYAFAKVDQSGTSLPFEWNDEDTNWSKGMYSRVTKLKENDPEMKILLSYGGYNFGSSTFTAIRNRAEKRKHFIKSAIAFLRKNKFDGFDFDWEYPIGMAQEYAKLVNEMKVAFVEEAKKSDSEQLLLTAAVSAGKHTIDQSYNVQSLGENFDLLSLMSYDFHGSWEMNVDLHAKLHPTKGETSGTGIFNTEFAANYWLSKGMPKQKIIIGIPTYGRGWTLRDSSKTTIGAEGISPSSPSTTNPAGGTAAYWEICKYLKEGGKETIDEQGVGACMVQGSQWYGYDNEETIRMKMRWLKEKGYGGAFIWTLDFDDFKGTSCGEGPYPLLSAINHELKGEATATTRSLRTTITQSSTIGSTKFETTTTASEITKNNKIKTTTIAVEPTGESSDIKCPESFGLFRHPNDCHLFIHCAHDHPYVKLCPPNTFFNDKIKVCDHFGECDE
Assay: Competitive inhibition of L3 larval stage of Onchocerca volvulus chitinase using 4-methylumbelliferyl-N-N'-N''-beta-chitotrioside as substrate assessed as release of 4-methylumbelliferone measured for 10 mins by Dixon plot analysis
Conditions: not given

| Compound | Ki |
| --- | --- |
| COc1ccc2c(c1)[nH]c1c(C)nccc12 [HARMINE] | 3.78 µM |
| Cc1c2[nH]c3cc(OCc4ccc(Cl)cc4)ccc3c2cc[n+]1Cc1ccc(Cl)cc1.[Br-] | 0.98 µM |

Test system: Entamoeba histolytica
Assay: Inhibition of Entamoeba histolytica chitinase using 4-methylumbelliferyl-N-N'-N''-beta-chitotrioside as substrate assessed as release of 4-methylumbelliferone at 10 uM measured for 10 mins by fluorescence assay
Conditions: not given

| Compound | inhibition |
| --- | --- |
| Cc1[nH]ccc2c1[nH]c1cc(=O)ccc12 [HARMOL] | inactive |
| COc1ccc2c(c1)[nH]c1c(C)[n+](CC3CC3)ccc12.[Br-] | inactive |
| Cc1nccc2c3ccc(OCc4ccc(Cl)cc4)cc3n(Cc3ccc(Cl)cc3)c12 | inactive |
| COc1ccc2c(c1)[nH]c1c(C)nccc12 [HARMINE] | inactive |
| Cc1c2[nH]c3cc(OCc4ccc(Cl)cc4)ccc3c2cc[n+]1Cc1ccc(Cl)cc1.[Br-] | Active |

Biological target: T2, Endochitinase (Brugia malayi) (UniProt P29030)
T2 sequence (whole entry): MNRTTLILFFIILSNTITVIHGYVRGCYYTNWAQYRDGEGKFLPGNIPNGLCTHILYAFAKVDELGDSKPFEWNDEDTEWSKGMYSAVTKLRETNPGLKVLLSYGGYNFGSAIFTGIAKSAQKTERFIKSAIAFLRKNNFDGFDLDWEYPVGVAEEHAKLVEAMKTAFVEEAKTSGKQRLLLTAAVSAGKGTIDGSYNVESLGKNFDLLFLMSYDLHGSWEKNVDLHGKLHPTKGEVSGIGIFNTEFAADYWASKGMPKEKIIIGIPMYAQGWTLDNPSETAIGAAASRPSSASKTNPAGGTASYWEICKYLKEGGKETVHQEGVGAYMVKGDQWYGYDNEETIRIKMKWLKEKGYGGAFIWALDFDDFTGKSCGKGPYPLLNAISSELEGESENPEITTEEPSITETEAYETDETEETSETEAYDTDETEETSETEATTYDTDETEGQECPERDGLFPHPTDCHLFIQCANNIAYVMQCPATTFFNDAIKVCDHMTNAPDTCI
Assay: Inhibition of Brugia malayi chitinase using 4-methylumbelliferyl-N-N'-N''-beta-chitotrioside as substrate assessed as release of 4-methylumbelliferone at 10 uM measured for 10 mins by fluorescence assay
Conditions: not given

| Compound | inhibition |
| --- | --- |
| Cc1[nH]ccc2c1[nH]c1cc(=O)ccc12 [HARMOL] | inactive |
| COc1ccc2c(c1)[nH]c1c(C)[n+](CC3CC3)ccc12.[Br-] | inactive |
| Cc1nccc2c3ccc(OCc4ccc(Cl)cc4)cc3n(Cc3ccc(Cl)cc3)c12 | inactive |
| COc1ccc2c(c1)[nH]c1c(C)nccc12 [HARMINE] | inactive |
| Cc1c2[nH]c3cc(OCc4ccc(Cl)cc4)ccc3c2cc[n+]1Cc1ccc(Cl)cc1.[Br-] | Active |

Test system: Onchocerca volvulus
Assay: Antionchocerciasis activity against L3 larval stage of Onchocerca volvulus assessed as inhibition of parasite molting at 1 uM treated for 24 hrs prior to complete medium and PBMC addition measured after 6 days by inverted microscopic analysis
Type: functional
Conditions: not given
Outline: as §2

| Compound | inhibition | inhibition at 1 µM |
| --- | --- | --- |
| COc1ccc2c(c1)[nH]c1c(C)[n+](CC3CC3)ccc12.[Br-] | inactive |  |
| Cc1c2[nH]c3cc(OCc4ccc(Cl)cc4)ccc3c2cc[n+]1Cc1ccc(Cl)cc1.[Br-] |  | 27% |
| COc1ccc2c(c1)[nH]c1c(C)[n+](Cc3ccc(Cl)cc3)ccc12.[Br-] |  | 45% |

Biological target: T3, Chitinase (Onchocerca volvulus) (UniProt Q25615)
T3 sequence (whole entry): T1 sequence (Q25615 whole entry)
Assay: Inhibition of L3 larval stage of Onchocerca volvulus chitinase using 4-methylumbelliferyl-N-N'-N''-beta-chitotrioside as substrate assessed as release of 4-methylumbelliferone at 5 uM measured for 10 mins by fluorescence assay
Conditions: not given
Outline: (§3)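 OvCHT1 activity read by fluorescence, inhibitors tested at 10 and 5 μM.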

| Compound | inhibition |
| --- | --- |
| Cc1c2[nH]c3ccccc3c2cc[n+]1CC1CC1 | inactive |
| Cc1nccc2c3ccccc3n(CC3CC3)c12 | inactive |
| Cc1c2[nH]c3ccccc3c2cc[n+]1Cc1ccc(Cl)cc1 | inactive |

Test system: Onchocerca volvulus
Assay: Antionchocerciasis activity against L3 larval stage of Onchocerca volvulus assessed as prevention of L3 cuticle shedding at 100 uM treated for 24 hrs prior to complete medium and PBMC addition measured after 6 days by inverted microscopic analysis
Type: functional, organism-based
Conditions: not given
Outline: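 O. volvulus L3 larvae in 2–3 wells, on average 5–10 larvae per well; read-out is percent molting across the wells.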

| Compound | Activity |
| --- | --- |
| Cc1nccc2c3ccc(OCc4ccc(Cl)cc4)cc3n(Cc3ccc(Cl)cc3)c12 | Active |
| Cc1nccc2c1[nH]c1ccccc12 [HARMAN] | Active |
| c1ccc2c(c1)[nH]c1cnccc12 [NORHARMANE] | Active |

Test system: HEK-293T
Assay: Mitochondrial uncoupling activity in HEK293T/17 cells at 50 uM after 30 mins by TMRE staining-based fluorescence assay
Type: functional, cell-based
Conditions: Homo sapiens
Outline: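 HEK 293T/17 cells incubated with 50 μM compound, then stained with TMRE to detect mitochondrial membrane depolarization, read in a microplate fluorescence assay. Reported as mean fluorescence intensity ± SD (n = 3). Unstained cells served as negative control and 0.5% DMSO as positive control. CCCP served as reference protonophore.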

| Compound | Activity |
| --- | --- |
| Cc1[nH]ccc2c1[nH]c1cc(=O)ccc12 [HARMOL] | Active |
| COc1ccc2c(c1)[nH]c1c(C)[n+](CC3CC3)ccc12.[Br-] | Active |
| Cc1nccc2c3ccc(OCc4ccc(Cl)cc4)cc3n(Cc3ccc(Cl)cc3)c12 | inactive |
| Cc1nccc2c1[nH]c1ccccc12 [HARMAN] | inactive |
| COc1ccc2c(c1)[nH]c1c(C)nccc12 [HARMINE] | Active |
| c1ccc2c(c1)[nH]c1cnccc12 [NORHARMANE] | inactive |
| Cc1c2[nH]c3cc(OCc4ccc(Cl)cc4)ccc3c2cc[n+]1Cc1ccc(Cl)cc1.[Br-] | Active |
| N#CC(C#N)=NNc1cccc(Cl)c1 | Active |
| COc1ccc2c(c1)[nH]c1c(C)[n+](Cc3ccc(Cl)cc3)ccc12.[Br-] | Active |

Test system: Caenorhabditis elegans
Assay: Drug metabolism in late stage L4 Caenorhabditis elegans assessed as formation of 7-O-dealkylated, aromatic ring, and N2-oxidized metabolite at 10 uM after 6 hrs by LC-MS analysis
Type: ADME, organism-based
Conditions: in vivo
Outline: as §1

| Compound | Drug metabolism |
| --- | --- |
| COc1ccc2c(c1)[nH]c1c(C)[n+](CC3CC3)ccc12.[Br-] | metabolite_notdetected |

Biological target: T1, Chitinase
Assay: Inhibition of L3 larval stage of Onchocerca volvulus chitinase using 4-methylumbelliferyl-N-N'-N''-beta-chitotrioside as substrate assessed as release of 4-methylumbelliferone measured for 10 mins by fluorescence assay
Conditions: not given

| Compound | IC50 |
| --- | --- |
| Cc1[nH]ccc2c1[nH]c1cc(=O)ccc12 [HARMOL] | 7.08 µM |
| COc1ccc2c(c1)[nH]c1c(C)[n+](CC3CC3)ccc12.[Br-] | 3.57 µM |
| Cc1nccc2c3ccc(OCc4ccc(Cl)cc4)cc3n(Cc3ccc(Cl)cc3)c12 | 2.08 µM |
| Cc1nccc2c1[nH]c1ccccc12 [HARMAN] | 7.33 µM |
| COc1ccc2c(c1)[nH]c1c(C)nccc12 [HARMINE] | 7.06 µM |
| c1ccc2c(c1)[nH]c1cnccc12 [NORHARMANE] | 8.46 µM |
| Cc1c2[nH]c3cc(OCc4ccc(Cl)cc4)ccc3c2cc[n+]1Cc1ccc(Cl)cc1.[Br-] | 1.43 µM |
| COc1ccc2c(c1)[nH]c1c(C)[n+](Cc3ccc(Cl)cc3)ccc12.[Br-] | 3.49 µM |

Biological target: T3, Chitinase (Onchocerca volvulus)
Assay: Inhibition of L3 larval stage of Onchocerca volvulus chitinase using 4-methylumbelliferyl-N-N'-N''-beta-chitotrioside as substrate assessed as release of 4-methylumbelliferone at 10 uM measured for 10 mins by fluorescence assay
Type: tissue-based
Conditions: not given
Outline: as §3

| Compound | inhibition |
| --- | --- |
| O=S(=O)(Nc1ccccc1)c1ccc2[nH]c3cnccc3c2c1 | inactive |
| Cc1nccc2c3ccccc3n(Cc3ccccc3)c12 | inactive |
| Cc1nccc2c1[nH]c1cc(OCC3CC3)ccc12 | inactive |
| Cc1nccc2c1[nH]c1cc(OCc3ccc(Cl)cc3)ccc12 | inactive |
| Cc1c2[nH]c3ccccc3c2cc[n+]1Cc1ccccc1 | inactive |
| Cc1ccc(NS(=O)(=O)c2ccc3[nH]c4cnccc4c3c2)cc1 | inactive |
| COc1ccc2c3ccnc(C)c3n(Cc3ccc(Cl)cc3)c2c1 | inactive |
| Cc1c2[nH]c3ccccc3c2cc[n+]1Cc1ccc(C(F)(F)F)cc1 | inactive |
| COc1ccc2c3ccnc(C)c3n(CC3CC3)c2c1 | inactive |
| Cc1nccc2c3ccccc3n(Cc3ccc(Cl)cc3)c12 | inactive |
| Cc1c2[nH]c3ccccc3c2cc[n+]1C | inactive |
| CCNS(=O)(=O)c1ccc2[nH]c3cnccc3c2c1 | inactive |
| Cc1nccc2c3ccccc3n(C)c12 | inactive |
| O=S(=O)(Nc1ccc(Cl)cc1)c1ccc2[nH]c3cnccc3c2c1 | inactive |
| O=S(=O)(NC1CCCC1)c1ccc2[nH]c3cnccc3c2c1 | inactive |

Test system: Caenorhabditis elegans
Assay: Drug uptake in late stage L4 Caenorhabditis elegans at 10 uM after 6 hrs by LC-MS analysis
Type: ADME, organism-based
Conditions: in vivo
Outline: as §1

| Compound | Drug uptake |
| --- | --- |
| COc1ccc2c(c1)[nH]c1c(C)[n+](CC3CC3)ccc12.[Br-] | 0.033 nmol/mg |
| COc1ccc2c(c1)[nH]c1c(C)[n+](Cc3ccc(Cl)cc3)ccc12.[Br-] | 0.22 nmol/mg |

Test system: HEK-293T
Assay: Cytotoxicity against HEK293T/17 cells at 5 uM after 0.5 to 24 hrs by MTS assay
Type: cell-based
Conditions: human

| Compound | Activity |
| --- | --- |
| COc1ccc2c(c1)[nH]c1c(C)[n+](CC3CC3)ccc12.[Br-] | Non-toxic |
| Cc1c2[nH]c3cc(OCc4ccc(Cl)cc4)ccc3c2cc[n+]1Cc1ccc(Cl)cc1.[Br-] | Non-toxic |
| COc1ccc2c(c1)[nH]c1c(C)[n+](Cc3ccc(Cl)cc3)ccc12.[Br-] | Non-toxic |

Test system: Caenorhabditis elegans
Assay: Drug level in late stage L4 Caenorhabditis elegans treated with 2-(Cyclopropylmethyl)-7-methoxy-1-methyl-9H-pyrido[3,4-b]indol-2-ium bromide at 10 uM after 6 hrs by LC-MS analysis
Type: ADME, organism-based
Conditions: in vivo
Outline: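 Late-stage L4 C. elegans were exposed to 10 μM compound (equivalent to 2 nmol/mg worm) for 6 h. Worm homogenates were quantified by LC–MS and expressed as nmol/mg worm, mean ± SD, n = 3.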

| Compound | Drug uptake |
| --- | --- |
| COc1ccc2c(c1)[nH]c1c(C)nccc12 [HARMINE] | 0.052 nmol/mg |
